Source: PubChem (several laboratories)
D1 allo mod: allosterically modulates the human D1 dopamine receptor | HEK293 D1, CRE-luciferase, dopamine EC30 potentiation; actives deviate in either direction | P21728 | B-score at 10 µM | actives 5.9% (n = 58,000);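 active = luminescence count or its row- and column-corrected plate score outside the 99.7% band of the plate's sample wells, on either side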
Target sequence (P21728 whole entry, looked up): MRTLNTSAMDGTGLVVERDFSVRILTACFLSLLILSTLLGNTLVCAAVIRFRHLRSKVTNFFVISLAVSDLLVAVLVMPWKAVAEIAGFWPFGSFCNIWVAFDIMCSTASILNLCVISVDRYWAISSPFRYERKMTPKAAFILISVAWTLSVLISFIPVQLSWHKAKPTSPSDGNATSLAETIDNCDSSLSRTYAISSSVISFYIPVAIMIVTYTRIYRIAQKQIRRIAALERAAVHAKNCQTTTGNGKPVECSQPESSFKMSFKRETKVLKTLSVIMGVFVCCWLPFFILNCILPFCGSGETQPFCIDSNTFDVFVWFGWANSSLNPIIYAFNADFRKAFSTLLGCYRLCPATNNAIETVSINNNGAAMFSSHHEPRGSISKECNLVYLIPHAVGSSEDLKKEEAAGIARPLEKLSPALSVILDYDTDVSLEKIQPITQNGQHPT
HEK293 NFkB inh: inhibitors of the PMA/ionomycin-induced NF-kB reporter in HEK293 cells. inhibition, % at 3 µM. HEK-293 NF-kB luciferase reporter, luminescence. actives 0.21% (n = 62,000);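 active = inhibition above the mean of all tested compounds plus 3 SD, cut at about 40% in these data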;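 also: 0% = stimulated DMSO wells and 100% = 10 µM reference inhibitor 5653914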
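Timing: 1 h pretreatment, 16 h stimulation, 37 °C; system: HEK-293 cells with stable firefly luciferase reporter driven by four HIV NF-kB elements; doses: 3 µM once, 0.30% DMSO; measured by: luciferase luminescence; control set: DMSO and 10 µM reference inhibitor; repeats: single test; reagent: PMA plus ionomycin mix as NF-kB-activating stimulus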
JNK3 inh: JNK3 (human) kinase inhibition; purified JNK3 kinase activity, HTS; inhibition, % at 8 µM; AID 746; actives 0.61% (n = 60,000); P53779; in the data active = inhibition above about 17%;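 also: 0% = DMSO and 100% = reference inhibitor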
RORA act: RORA (human) activation; actives 1.5% (n = 65,000); CHO-K1 Gal4-RORA LBD luciferase reporter, luminescence; percent increase over mock-subtracted basal signal; AID 560; activation, % at 10 µM;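 active = activation above the mean of all tested compounds plus 3 SD, cut at about 49% in these data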;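 also: 0% = DMSO-treated RORA cells and 100% = added signal equal to DMSO minus mock-transfected cells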
SF-1 act: activators of human nuclear receptor SF-1; Q13285; CHO-K1 Gal4-SF-1 LBD luciferase reporter; % increase over DMSO SF-1-specific signal; activation, % at 10 µM; actives 1.9% (n = 65,000);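 active = activation above the mean activation of all tested compounds plus 3 SD, cut at about 50% in these data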
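material = CHO-K1 cells with Gal4–hSF-1 LBD chimera plus Gal4-driven luciferase | compound = 10 µM single point, 1% DMSO | incubation = 20 h compound exposure at 37 °C after 1 h cell settling | measured by = SteadyLite luciferase luminescence | evaluation = percent activation relative to DMSO median and mock-transfected background | control set = DMSO negative control and −SF1 background wells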
D1 PAM confirm: confirmation of human D1 dopamine receptor allosteric modulators; shares compounds with D1 allo mod; actives 88% (n = 2,200); luminescence at 10 µM; HEK293 D1 CRE-luciferase, dopamine EC30 potentiation; hits give high values;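 active = luminescence in either of two replicates above the same-plate mean plus 3 SD of the low-dose dopamine control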
D1 ag no DA: activates D1 CRE-luciferase signal without dopamine present; shares compounds with D1 allo mod; HEK293 D1 CRE-luciferase, luminescence, no dopamine; hits give high values; luminescence at 10 µM; actives 0.8% (n = 1,900); AID 646; in the data active = luminescence above about 3900
Isoprot counter: counter-screen for D1 modulators: isoproterenol response in HEK293 cells. shares compounds with D1 allo mod. HEK293 D1 CRE-luciferase, isoproterenol EC30 counter-screen. calls only at 10 µM. actives 63% (n = 2,200);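 active = luminescence in either replicate above plate mean of wells with a partly effective reference agonist dose plus 3 SD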;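 also: isoproterenol raises cAMP through native beta-adrenoceptor Gs so signal bypasses D1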
* marks the source's active call; other numbers are inactive results; i = inactive; x = no result shown; + = active, no number. An excerpt weighted towards active compounds, which were near 7.9% of everything screened.

SMILES	D1 allo mod	HEK293 NFkB inh	JNK3 inh	RORA act	SF-1 act	D1 PAM confirm	D1 ag no DA	Isoprot counter
CCC(=NCc1cccnc1)c1c(O)n(Cc2ccccc2)c(=O)[nH]c1=O	4.82*	12.8	6.7	-0.3	-6.2	11204*	1512	+
O=C(C1CCN(c2nc3ccc(Br)cc3s2)CC1)N1CCC2(CC1)OCCO2	x	23.2	3.6	8.2	6.5	x	x	x
COc1ccc(CCN(C)Cc2c(F)cccc2F)cc1OC	-0.152	-0.7	1.0	0.8	8.9	x	x	x
COC(=O)c1c(C)[nH]c(C(=O)C(Cc2ccccc2)N(C)C)c1C (centres undefined)	9.72*	10.0	4.5	13.0	30.4	4780	1584	i
CCn1nc(-c2cccs2)nc2c(=O)n(C)c(=O)nc1-2	x	96.6*	46.9*	-90.7	-96.0	x	x	x
CC(=O)OC1(Cc2ccccc2)CN2CCC1c1ccccc12 (centres undefined)	1.28	x	6.5	-13.4	1.0	x	x	x
CCC1(CC)C(=O)NC(=NCCc2c[nH]c3ccccc23)NC1=O	4.8*	7.1	-0.4	-6.3	-6.7	6976*	1520	i
CCCCn1c(=O)c(C(=O)Nc2cnccn2)c(O)c2ccccc21	6.77*	15.9	0.3	-10.9	-14.6	8352*	1312	i
C[C@H]1OC[C@@H](C[N+](C)(C)C)O1	5.71*	x	-5.8	-5.4	0.7	10372*	x	i
CC(=O)c1c(O)n(C)c(=S)n(-c2ccccc2)c1=O	3.1*	12.7	0.9	2.5	-18.6	10036*	1820	i
CCOC(=O)N(C)c1ccc(C(O)(C(=O)OCC)C(F)(F)F)cc1 (centres undefined)	0.0322	26.4	-1.7	15.2	-26.6	x	x	x
O=C(c1cc2c(s1)-c1ccccc1OC2)N1CCC2(CC1)OCCO2	-1.56	-36.7	-4.1	54.1*	61.2*	x	x	x
COc1ccccc1N1CCN(Cc2cccc(OC)c2O)CC1	-4.24*	2.4	1.4	-9.9	-12.5	x	x	x
COc1ccccc1N1CCN(Cc2ccccc2Cl)CC1	0.148	12.3	9.9	-27.3	6.3	x	x	x
O=C(CCCN1CCC2(CC1)C(=O)NCN2c1ccccc1)c1ccc(F)cc1	-6.51*	x	-3.4	-32.4	-4.2	x	x	x
CCCCn1c(O)c(C(C)=NC(C)c2ccccc2)c(=O)[nH]c1=O (centres undefined)	9.74*	13.8	-5.0	-2.8	-9.3	17520*	1544	+
c1ccc2c(CN3CCCCCCC3)c[nH]c2c1	x	13.8	2.0	-38.3	-23.7	x	x	x
CCOc1ccc(-c2cc(C(=O)N3CCC4(CC3)OCCO4)c3ccccc3n2)cc1	-1.59	-12.0	2.7	45.3	48.8	x	x	x
CCN(CC)CCN=Cc1c(O)n(CCC2=CCCCC2)c(=O)[nH]c1=O	3.68	11.3	-1.5	-15.1	-10.9	x	x	x
O=C(CCN1C(=O)COc2ccccc21)N1CCC2(CC1)OCCO2	3.78*	0.2	-8.9	-1.7	4.2	5480	x	i
Cc1cccc(-c2nc3ccccc3c(=O)n2-n2cccc2)c1	x	13.3	4.7	11.6	17.0	x	x	x
O=C1NC(=O)C2(Cc3c(nc4ccccn4c3=O)N3CCCCCC32)C(=O)N1Cc1ccccc1 (centres undefined)	-0.311	12.3	5.3	39.0	5.0	x	x	x
COc1cccc(OC)c1C1=NCC(=O)Nc2c1oc1ccc(Br)cc21	0.183	28.2	-6.0	-62.4	-14.8	x	x	x
CN1CCC2(CC1)NC(=O)C1=C(CN(C)CC1)N2	-0.482	9.3	1.7	-5.5	6.2	x	x	x
CN1CC=C(c2c[nH]c3ccccc23)CC1	-3.68*	16.3	-4.0	-1.5	-7.9	x	x	x
SMILES	D1 allo mod	HEK293 NFkB inh	JNK3 inh	RORA act	SF-1 act	D1 PAM confirm	D1 ag no DA	Isoprot counter
CC(=NCc1cccnc1)c1c(O)n(Cc2ccccc2)c(=O)[nH]c1=O	2.06	-0.5	4.8	-4.9	8.2	x	x	x
COCC(C)OC(=O)c1c(N)n(Cc2ccco2)c2nc3ccccc3nc12 (centres undefined)	12.2*	x	3.1	-16.1	27.1	x	x	x
CCOC(=O)c1c(C)n(Cc2ccccc2)c2ccc(OCC(O)Cn3nc(C)nc3C)cc12 (centres undefined)	4.51*	4.0	5.4	-3.0	25.0	17284*	1904	+
CCC(=NCCC1=CCCCC1)c1c(O)[nH]c(=O)[nH]c1=O	5.42*	8.2	1.9	-8.7	-0.3	16104*	1808	+
Nc1cccc(N=Cc2c(O)n(Cc3ccc(F)cc3)c(=O)[nH]c2=O)c1	0.0817	4.7	-2.7	-7.4	-7.7	x	x	x
Cc1ccc2nc(N3CCC(C(=O)N4CCC5(CC4)OCCO5)CC3)sc2c1	x	4.1	1.0	30.3	73.8*	x	x	x
CC(=O)c1cccc(NC2=NCC(C)S2)c1 (centres undefined)	5.63*	7.9	4.5	44.2	23.4	8688*	1744	+
COc1ccc(C(=O)N2CCCC2=O)cc1	0.625	-2.5	1.5	-14.6	1.4	x	x	x
CCN(CC)Cc1c[nH]c2ccccc12	-8.36*	11.0	3.4	17.2	7.9	x	x	x
O=C1CN=C(c2ccccc2)c2oc3ccc(Br)cc3c2N1	7.4*	7.2	2.5	-10.1	6.6	15276*	x	+
CC1(C)CN=C(Nc2nc3ccccc3s2)S1	2.92*	-36.4	-0.9	54.2*	69.9*	8344*	1008	i
COc1ccc2c(c1)c(C(=O)CN1CCN(C)CC1)c(C)n2Cc1ccccc1	-0.422	3.7	-1.3	28.9	-2.4	x	x	x
CCC(=NC1CC1)c1c(O)n(C2CCCCC2)c(=O)[nH]c1=O	16.8*	13.0	0.6	8.4	2.8	12336*	1856	+
CSC(=Nc1ccccc1)c1c(O)n(C)c(=O)n(C)c1=O	-0.522	14.2	7.7	-18.5	-7.6	x	x	x
CC(C)[C@@]1(NC(=O)[C@@H]2C=C3c4cccc5[nH]cc(c45)C[C@H]3N(C)C2)O[C@@]2(O)[C@@H]3CCCN3C(=O)[C@H](Cc3ccccc3)N2C1=O	33.9*	x	-5.7	20.2	2.0	18320*	19392*	+
CC(C)(C)c1nc(N2CCN(C(=O)c3ccco3)CC2)c2nnn(Cc3ccccc3Cl)c2n1	0.0311	15.6	-1.0	42.8	-15.8	x	x	x
CC(C)[C@@]1(NC(=O)[C@@H]2C[C@@H]3c4cccc5[nH]cc(c45)C[C@H]3N(C)C2)O[C@@]2(O)[C@@H]3CCCN3C(=O)[C@H](Cc3ccccc3)N2C1=O	35.7*	x	-7.2	-10.3	4.5	27264*	22332*	+
CCOC(=O)[C@@]1(C#N)[C@@H]2C=CC(C(N)=O)=CN2[C@@H](C(N)=O)[C@@H]1c1cccc(Cl)c1	x	x	-10.7	-6.8	-5.6	x	x	x
